Laboratory results published in the EternaBench riboswitch data.

Test system: MS2 coat protein
Assay: apparent Kd, MS2 coat protein; higher = weaker binding; RNA-MaP array; FMN 200 µM where present
In short: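 Two titrations, one without ligand and one with constant ligand, were run with SNAP-549-labelled MS2 coat protein from 0.7 or 1.5 nM, doubling to 3 µM. The targets were designs transcribed by stalled E. coli RNA polymerase on Illumina sequencing-chip clusters, in 100 mM Tris-HCl pH 7.5, 80 mM KCl, 4 mM MgCl2, BSA, DTT, yeast tRNA and Tween-20. The apparent Kd is the median of filtered per-cluster binding-curve fits, with green signal normalised to red-channel RNA signal and control-cluster median Fmax.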

[1] = designed as: ON switch for flavin mononucleotide, no ligand
[2] = ligand present: flavin mononucleotide, designed as: ON switch for flavin mononucleotide
[3] = designed as: OFF switch for flavin mononucleotide, no ligand
[4] = ligand present: flavin mononucleotide, designed as: OFF switch for flavin mononucleotide

| Sequence | apparent Kd [1] | apparent Kd [2] | apparent Kd [3] | apparent Kd [4] |
| --- | --- | --- | --- | --- |
| UGGUACUAGGGAGGAUAUGGGAAGAUACAUGAGGAUCACCCAUGUUUACGAAUGCCGAGAGGCAACUAGAAGGCCCUAGUACCU | 0.315 µM | 0.0195 µM | – | – |
| UGGUCAUGAUCAGGAUAUUAACAUGGGCUACAUUGAGAAGGGAUAGUGAGAUACGAACUGAACGACAUGAGGAUCACCCAUGUA | 0.0597 µM | 0.044 µM | – | – |
| UGGUGAAGUGUAGGAUAUGGAGGUGGGUUUUGGCCAGAAGGACAUGAGGAUCACCCAUGUGGUAGAGGGUUGGUGGUGGCCCGU | – | – | 0.0167 µM | 0.0152 µM |
| UGUAACCUAGGAUAUACAUGAGGAUCACCCAUGUAAUGUAGUAUAGUGUGUGUGAGGUGUAGAAGGAGGGAUGU | – | – | 0.0795 µM | 0.125 µM |
| UGUAAUGCUAUUGCAGAGGUUUAGAAGGAUAUACAUCGACAUGACCGUACAUGAGGAUCACCCAUGUAGAAGGUCUAACUUCUU | – | – | 0.00495 µM | 0.00491 µM |
| UGUACGUGAGGAUAUGGACGUAUCGAAGACAAGCUACGAUACCAGAAGGUACAUGAGGAUCACCCAUGUGGUUC | – | – | 0.376 µM | 0.37 µM |
| UGUAUGGACAGAGGAUAUACAGAUAGGAUCUACUAUCAAACAAUCCUGACAUGAGGAUCACCCAUGUAGAAGGCUGUCCAUACU | – | – | 0.0238 µM | 0.0914 µM |
| UGUAUGGACAGAGGAUAUACCGAUAGGAUCUACUAUCGAACAAUCCUCACAUGAGGAUCACCCAUGUAGAAGGCUGUCCAUACU | – | – | 0.0241 µM | 0.283 µM |
| UGUAUGGACAGAGGAUAUGCCGAUAGGAUCUACUAUCGAAGAAUCCUCACAUGAGGAUCACCCAUGUAGAAGGCUGUCCAUACU | – | – | 0.0253 µM | 0.15 µM |
| UGUAUUAAUGGAGGAUAUCGAUAUCAAACAUGAGGAUCACCCAUGUUGAGGAUCACCCAUGUCCACGAGAAGGCUGGCGUACGU | 0.0166 µM | 0.0181 µM | – | – |
| UGUAUUAAUGGAGGAUAUCGAUAUCAAACAUGAGGAUCACCCAUGUUGAGGAUCACCCAUGUCCAUGAGAAGGCCGGCGUACUU | 0.0344 µM | 0.0328 µM | – | – |
| UGUCAUAAAUAGAAGGGUAGUUGGGUUUUACAUGAGGAUCACCCAUGUAUUAUAGGAUAUGUGUAAAGUUAUUAUUAAAGUAAA | – | – | 0.0392 µM | 0.0345 µM |
| UGUCGAAGCAGAGGAUAUUACAUGAGGAUCACCCAUGUAUGAACCAAUAGCUGGAAACAGCAAUGUAAGAAGGCUGCUCCGACA | – | – | 0.0118 µM | 0.138 µM |
| UGUCGGACCAGAGGAUAUUACAUGAGGAUCACCCAUGUAUGAACCAAUAGCUGGAAACAGCAAUGUAAGAAGGCUGCUCCGACA | – | – | 0.00974 µM | 0.105 µM |
| UGUCGGAGCAGAGGAUAUACAUGAGGAUCACCCAUGUAAAUGAAAGAUAAGCUGGAAACAGCAAUGUAGAAGGCUGCUCCGACA | – | – | 0.0184 µM | 0.0881 µM |
| UGUCGGAGCAGAGGAUAUACAUGAGGAUCACCCAUGUAAUAAAGUGAAGCCUGAAAACAGGCAAUGUAGAAGGCUGCUCCGACA | – | – | 0.0115 µM | 0.085 µM |
| UGUCGGAGCAGAGGAUAUUACAUGAGGAUCACCCAUGUAUGAACCAAUAGCUCGAAACAGCAAUGUAAGAAGGCUGCUCCGACA | – | – | 0.00638 µM | 0.0699 µM |
| UGUCGGAGCAGAGGAUAUUACAUGAGGAUCACCCAUGUAUGAACCAAUAGCUGGAAACAGCAAUGUAAGAAGGCUGCUCCGAUA | – | – | 0.0118 µM | 0.166 µM |
| UGUCGGAGCAGAGGAUAUUACAUGAGGAUCACCCAUGUAUGAACCAAUAGCUGGAAAUAGCAAUGUAAGAAGGCUGCUCCGACA | – | – | 0.0158 µM | 0.168 µM |
| UGUCGGAGCAGAGGAUAUUACAUGAGGAUCACCCAUGUAUGAACCAAUGGCUGGAAACAGCAAUGUAAGAAGGCUGCUCCGACA | – | – | 0.00969 µM | 0.0645 µM |
| UGUCGGAGCAGAGGAUAUUACAUGAGGAUCACCCAUGUAUGAACCAAUUGCUGGAAACAGCAAUGUAAGAAGGCUGCUCCGACA | – | – | 0.00504 µM | 0.00944 µM |
| UGUCGGAGCAGAGGAUAUUACAUGAGGAUCACCCAUGUAUGAACCAUUAGCUGGAAACAGCAAUGUAAGAAGGCUGCUCCGACA | – | – | 0.00537 µM | 0.0104 µM |
| UGUCGGAGCAGAGGAUAUUACAUGAGGAUCACCCAUGUAUGAUCCAAUAGCUGGAAACAGCAAUGUAAGAAGGCUGCUCCGACA | – | – | 0.291 µM | 0.00848 µM |
| UGUCUAUAUGAAGGAUAUCUAAGCAUAAACCGUAGAGAAGGUCAAUAGUACAUGAGGAUCACCCAUGUUGGGAUUGAUGGGUUU | – | – | 0.0253 µM | 0.0386 µM |
| UGUGAGUUGAUGUUAGAUAGGAGAACAUGAGGAUCACCCAUGUAGGAUAUUCAAAGACGAAGAUAGAAGAAGGACAUAGGUUUC | – | – | 0.0177 µM | 0.0215 µM |
| UGUGCUAUGUAGAAGGCAGAUCUGAUUCAGAUCUGAGGAUAUACAUGAGGAUCACCCAUGUUAUGCACCAGCACGAGAGUGCAA | – | – | 0.00813 µM | 0.016 µM |
| UGUGCUAUGUAGAAGGCAGAUCUGAUUCAGAUCUGAGGAUAUACAUGAGGAUCACCCAUGUUAUGCACCAGCACGAGAGUGCAC | – | – | 0.00789 µM | 0.0171 µM |

| Sequence | apparent Kd [1] | apparent Kd [2] | apparent Kd [3] | apparent Kd [4] |
| --- | --- | --- | --- | --- |
| UGUGUCAUCGAGAAGGCCUCAACAUGAGGAUCACCCAUGUUGUAAUAUGGGAGGAUAUCGAUGAUACAGCUACGUUUCGUAGCC | 0.0184 µM | 0.00567 µM | – | – |
| UGUGUGUGACAGGAUAUGCUGGUUAUGAGACGGGUAGAAGGGUCUACAUGAGGAUCACCCAUGUGGCCGGUUGG | – | – | 0.019 µM | 0.0212 µM |
| UGUGUGUGAGGAUAUACAUGAGGAUCACCCAUGUAGCGCGCGCGUAUUCGUGUGUGUUGUAGAAGGCGCGCGCG | – | – | 0.033 µM | 0.0305 µM |
| UGUGUGUGGCAGGAUAUGCAGGUAGUAGGACGGGUAGAAGGGUCUACAUGAGGAUCACCCAUGUGGCCGGUUGG | – | – | 0.0168 µM | 0.0181 µM |
| UGUGUGUUUGUGAGGAUAUGCGCGCGGAAAUGUGUGUAGAAGGCACAUGAGGAUCACCCAUGUAAGGGCGCGCG | – | – | 0.596 µM | 0.439 µM |
| UGUGUUAUUGGAGGAUAUCGAUAUCAAACAUGAGGAUCACCCAUGUUGAGGAUCACACAUGUAAAUGAGAAGGCCGACGUAGUG | 0.0125 µM | 0.0162 µM | – | – |
| UGUGUUAUUGGAGGAUAUCGAUAUCAAACAUGAGGAUCACCCAUGUUGAGGAUCACACAUGUACAUGAGAAGGCCGACGUAGUG | 0.0133 µM | 0.0145 µM | – | – |
| UGUGUUAUUGGAGGAUAUCGAUAUCAAACAUGAGGAUCACCCAUGUUGAGGAUCACACAUGUCCAUGAGAAGGCCGACGUAGUG | 0.0105 µM | 0.0105 µM | – | – |
| UGUUGUAUUACAGGAUAUCUAGUAUUAUUAUUUAGAGAAGGGUAUUCACAUGAGGAUCACCCAUGUAUAUACGAGGAAGUUGUG | 0.0382 µM | 0.0401 µM | – | – |
| UGUUGUAUUACAGGAUAUCUAGUAUUUAUAUUUAGAGAAGGGUAUUCACAUGAGGAUCACCCAUGUAUAUACGAGGAAGUUGUG | 0.0463 µM | 0.0492 µM | – | – |
| UGUUGUAUUACAGGAUAUCUAGUAUUUUGAUUUAGAGAAGGGUAUUCACAUGAGGAUCACCCAUGUAUAUACGAGGAAGUUGUG | 0.0524 µM | 0.0574 µM | – | – |
| UGUUGUAUUACAGGAUAUCUAUGAUUUUUAUAUAGAGAAGGGUAUUCACAUGAGGAUCACCCAUGUAUAUACGAGGAAGUUGUG | 0.049 µM | 0.056 µM | – | – |
| UGUUGUAUUACAGGAUAUCUAUUAGGUUUAUUUAGAGAAGGGUAUUCACAUGAGGAUCACCCAUGUAUAUACGAGGAAGUUGUG | 0.0562 µM | 0.0633 µM | – | – |
| UGUUGUAUUACAGGAUAUCUAUUAGUAUUAUUUAGAGAAGGGUAUUCACAUGAGGAUCACCCAUGUAUAUACGAGGAAGUUGUG | 0.0469 µM | 0.0484 µM | – | – |
| UGUUGUAUUACAGGAUAUCUAUUAUUUUUAUUUAGAGAAGGGUAUUCACAUGAGGAUCACCCAUGUAUAUACGAGGAAGAUGUG | 0.0915 µM | 0.107 µM | – | – |
| UGUUGUUCCGCAGGAUAUGUAUUGGAUUACAAUACAGAAGGGCGAUAACAUGAGGAUCACCCAUGUGUGGACAAUAAGGAAGAG | 0.708 µM | 0.0671 µM | – | – |
| UGUUUGCGGCAGGAUAUCCAUCCGCGGUGUGGUGGAGAAGGGCUGACAUGAGGAUCACCCAUGUGCGUCCUGUU | – | – | 0.0236 µM | 0.0279 µM |
| UUAAAACAUGAGGAUCACCCAUGUGAGGAUAUGAGCCGACUGUCCUGUCGGCAUGUAGUCAGAAGGUGCAGGGU | – | – | 0.0622 µM | 0.109 µM |
| UUAAAUCAUGUAGGAUAUGCAUGGCGAAGCUACGCAGAAGGACAUGAGGAUCACCCAUGUGCUAGCUACCGGAGACGGUGGCAA | – | – | 0.0577 µM | 0.195 µM |
| UUAAAUCAUGUAGGAUAUGCAUGGCGAAGCUACGCAGAAGGACAUGAGGAUCACCCAUGUUAUAGCUACCCAGAACGGUGGCAA | – | – | 0.0755 µM | 0.267 µM |
| UUAAAUCAUGUAGGAUAUGCAUGGCGAAGCUACGCAGAAGGACAUGAGGAUCACCCAUGUUAUAGCUACCGAGUUCGGUGGCAA | – | – | 0.109 µM | 0.224 µM |
| UUAACAUGAGGAUCACCCAUGUAAAGAACGGUUAAUUAAAGUGAGGAUAUACAAAAUUUUAUAUUGUAGAAGGCACUGGGUACA | – | 0.0229 µM | – | – |
| UUAACAUGAGGAUCACCCAUGUAUAGAUCGGUUAAUAGAAGUGAGGAUAUGCUUAAAAUAAGGUAGCAGAAGGCACUGGGUACU | 0.0242 µM | 0.0287 µM | – | – |
| UUAACUCAUGUAGGAUAUGCAUGGCGAAGCUACGCAGAAGGACAUGAGGAUCACCCAUGUUCUAGCGUCUGGAUACAGAUGCAA | – | – | 0.0561 µM | 0.227 µM |
| UUAAGUCAUGUAGGAUAUCCGAGGCGAAGCGUUGGAGAAGGACAUGAGGAUCACCCAUGUUCUAGCGUCUGAGUACAGAUGCAA | – | – | 0.0227 µM | 0.0337 µM |
| UUAAUUAAUUAAUUAUACAUGAGGAUCACCCAUGUAAGUGAUCAGGAUAUCAGCUCGAAUAGAGCUGAGAAGGGAUACAUGUAA | 0.199 µM | 0.111 µM | – | – |
| UUAAUUAAUUAGAAGGCAUGUCAUAAGACAUGAGGAUCACCCAUGUAGUUAAGGCGAAAGCCGCAUGAGGAUAUAUAAAUAUAU | 0.552 µM | 0.319 µM | – | – |
